Reference: ChEMBL document CHEMBL4152268, “Synthesis of proline derived benzenesulfonamides: A potent anti-Trypanosoma brucei gambiense agent” (Eur J Med Chem, 2018)
pIC50: −log10 of the molar value.

How the values were obtained:
Rattus norvegicus [1] = experiment: Antiinflammatory activity in rat assessed as inhibition of carrageenan-induced paw edema at 100 mg/kg, po administered 1 hr followed by carrageenan challenge measured at 1 hr by plethysmometer relative to control; format: functional
How it was run: (§1)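 Rats dosed orally (test compounds 100 mg/kg; indomethacin reference 25 mg/kg). One hour later, 1% carrageenan suspension (0.05 mL/animal) was injected sub-plantar into the right hind paw. Paw size was measured by mercury-displacement plethysmometer, calibrated beforehand, at intervals after injection. Activity was calculated as percentage decrease in carrageenan-induced edema relative to control.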

Rattus norvegicus [2] = experiment: Antiinflammatory activity in rat assessed as inhibition of carrageenan-induced paw edema at 100 mg/kg, po administered 1 hr followed by carrageenan challenge measured at 0.5 hrs by plethysmometer relative to control; format: functional; how it was run: as §1
[3] = test system: Trypanosoma brucei gambiense; experiment: Antitrypanosomal activity against Trypanosoma brucei gambiense GUTat 3.1 after 72 hrs by Alamar Blue assay; format: functional, organism-based; settings: GUTat 3.1, 72 h
How it was run: (§2)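 T. b. gambiense GUTat 3.1 was cultured in supplemented IMDM with 10% heat-inactivated FBS at 37 °C under 5.0% CO2/95% air. Parasites were seeded in 96-well plates, and compound in 5.0% DMSO was added for 72 h. Alamar Blue was then added for 3-6 h and fluorescence read (ex 528/20, em 590/35 nm). IC50 was obtained from the plate-reader software.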

Mus musculus = experiment: Toxicity in ip dosed mouse measured over 72 hrs; format: organism-based; settings: in vivo
How it was run: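 Male mice, grouped, given graded intraperitoneal doses; watched continuously 6 h, then kept under observation to 72 h, monitored 4 times daily, with behavioural changes and deaths recorded. Humane endpoints applied, with CO2 euthanasia. Percentage death per dose converted to probits to derive LD50 (μM/kg); mortality rate = dead/group size ×100.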

Rattus norvegicus [4] = experiment: Antiinflammatory activity in rat assessed as inhibition of carrageenan-induced paw edema at 100 mg/kg, po administered 1 hr followed by carrageenan challenge measured at 3 hrs by plethysmometer relative to control; format: functional; how it was run: as §1
Rattus norvegicus [5] = experiment: Antiinflammatory activity in rat assessed as inhibition of carrageenan-induced paw edema at 100 mg/kg, po administered 1 hr followed by carrageenan challenge measured at 2 hrs by plethysmometer relative to control; format: functional; how it was run: as §1
[6] = test system: Trypanosoma brucei gambiense; experiment: Antitrypanosomal activity against Trypanosoma brucei gambiense; format: functional, organism-based; how it was run: as §2
[7] = test system: Trypanosoma brucei brucei; experiment: Antitrypanosomal activity against Trypanosoma brucei brucei after 48 hrs by Alamar blue assay; format: functional, organism-based
Rattus norvegicus [8] = experiment: Antiinflammatory activity in rat assessed as inhibition of carrageenan-induced paw edema at 25 mg/kg, po administered 1 hr followed by carrageenan challenge measured at 0.5 hrs by plethysmometer relative to control; format: functional; how it was run: as §1
Rattus norvegicus [9] = experiment: Antiinflammatory activity in rat assessed as inhibition of carrageenan-induced paw edema at 25 mg/kg, po administered 1 hr followed by carrageenan challenge measured at 1 hr by plethysmometer relative to control; format: functional; how it was run: as §1
Rattus norvegicus [10] = experiment: Antiinflammatory activity in rat assessed as inhibition of carrageenan-induced paw edema at 25 mg/kg, po administered 1 hr followed by carrageenan challenge measured at 2 hrs by plethysmometer relative to control; format: functional; how it was run: as §1
Rattus norvegicus [11] = experiment: Antiinflammatory activity in rat assessed as inhibition of carrageenan-induced paw edema at 25 mg/kg, po administered 1 hr followed by carrageenan challenge measured at 3 hrs by plethysmometer relative to control; format: functional; how it was run: as §1

Row | pIC50 [6] | pIC50 [7] | Compound | inhibition in vivo at 100 mg/kg (Rattus norvegicus [1]) [%] | inhibition in vivo at 100 mg/kg (Rattus norvegicus [2]) [%] | pIC50 [3] | LD50 (Mus musculus) [µM/g] | inhibition in vivo at 100 mg/kg (Rattus norvegicus [4]) [%] | inhibition in vivo at 100 mg/kg (Rattus norvegicus [5]) [%] | inhibition in vivo at 25 mg/kg (Rattus norvegicus [8]) [%] | inhibition in vivo at 25 mg/kg (Rattus norvegicus [9]) [%] | inhibition in vivo at 25 mg/kg (Rattus norvegicus [10]) [%] | inhibition in vivo at 25 mg/kg (Rattus norvegicus [11]) [%]
1 | – | – | O=C(O)c1ccc(NC(=O)[C@@H]2CCCN2S(=O)(=O)c2ccc([N+](=O)[O-])cc2)cc1 | 45.9 | 42.1 | 8.70 | 8.65 | 52.3 | 50.1 | – | – | – | –
2 | – | – | O=C(O)c1ccc(NC(=O)[C@@H]2CC(O)CN2S(=O)(=O)c2ccc([N+](=O)[O-])cc2)cc1 (stereo partly specified) | 48.5 | 44.1 | 6.84 | 10.28 | 62.8 | 52.2 | – | – | – | –
3 | – | – | O=C(O)c1ccc(NC(=O)[C@@H]2CC(O)CN2S(=O)(=O)c2ccccc2)cc1 (stereo partly specified) | 24.7 | 33.9 | 6.80 | 12.07 | 1.85 | 27.3 | – | – | – | –
4 | 5.89 | – | CCS(=O)(=O)N1CCCc2cc(NS(=O)(=O)c3ccccc3F)ccc21 | – | – | – | – | – | – | – | – | – | –
5 | – | – | Cc1ccccc1S(=O)(=O)N1CC(O)C[C@H]1C(=O)Nc1ccc(C(=O)O)cc1 (stereo partly specified) | 21.2 | 38.6 | 6.80 | 9.98 | 25.3 | 23.4 | – | – | – | –
6 | – | – | O=C(O)c1ccc(NC(=O)[C@@H]2CCCN2S(=O)(=O)c2ccccc2)cc1 | 26.3 | 23.6 | 6.80 | 10.06 | 31.1 | 29.4 | – | – | – | –
7 | – | – | Cc1ccc(S(=O)(=O)N2CCC[C@H]2C(=O)Nc2ccc(C(=O)O)cc2)cc1 | 31.5 | 28.8 | 7.00 | 11.92 | 35.3 | 36.3 | – | – | – | –
8 | – | 6.92 | CCCCN(CCCC)c1c([N+](=O)[O-])cc(S(=O)(=O)Nc2ccccc2)cc1[N+](=O)[O-] | – | – | – | – | – | – | – | – | – | –
9 | – | – | COc1ccc2c(c1)c(CC(=O)O)c(C)n2C(=O)c1ccc(Cl)cc1 [INDOMETHACIN] | – | – | – | – | – | – | 56.9 | 63.5 | 64.8 | 63.6
10 | – | – | Nc1nc(N)nc(Nc2ccc([As]3SCC(CO)S3)cc2)n1 (stereo unspecified) [MELARSOPROL] | – | – | 8.30 | 8.75 | – | – | – | – | – | –
11 | – | – | Cc1ccc(S(=O)(=O)N2CC(O)C[C@H]2C(=O)Nc2ccc(C(=O)O)cc2)cc1 (stereo partly specified) | 60 | 58 | 6.81 | 12.01 | 84 | 67.2 | – | – | – | –
12 | – | – | Cc1ccccc1S(=O)(=O)N1CCC[C@H]1C(=O)Nc1ccc(C(=O)O)cc1 | 39.4 | 35.8 | 6.87 | 13.09 | 40 | 36.3 | – | – | – | –
